Source: ChEMBL document CHEMBL1137014, “Structure-activity study of new inhibitors of human betaine-homocysteine S-methyltransferase” (J Med Chem, 2009)

Columns and labels:
[1] = target: T1, Betaine--homocysteine S-methyltransferase 1 (Homo sapiens) (UniProt Q93088); test: Inhibition of human recombinant BHMT expressed in Escherichia coli at 20 uM using 0.25 mM betaine and 0.1 mM DL-homocysteine as substrate
T1 sequence (whole entry): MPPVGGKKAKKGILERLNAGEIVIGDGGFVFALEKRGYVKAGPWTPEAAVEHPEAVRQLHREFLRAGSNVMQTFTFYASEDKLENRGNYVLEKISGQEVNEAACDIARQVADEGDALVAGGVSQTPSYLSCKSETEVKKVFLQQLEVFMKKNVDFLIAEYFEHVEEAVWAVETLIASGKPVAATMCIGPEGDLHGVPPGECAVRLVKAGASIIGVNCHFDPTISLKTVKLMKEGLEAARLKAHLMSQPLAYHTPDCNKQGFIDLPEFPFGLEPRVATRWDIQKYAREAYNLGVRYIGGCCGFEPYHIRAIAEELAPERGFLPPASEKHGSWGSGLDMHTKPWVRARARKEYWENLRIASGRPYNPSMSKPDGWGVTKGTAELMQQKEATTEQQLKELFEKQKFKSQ
In short: (§1)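 Radiometric assay with 0.2 μM enzyme, preincubated with inhibitor, then 100 μM DL-homocysteine (fresh from thiolactone) and 250 μM [methyl-14C]betaine. Run in 50 mM K-phosphate pH 7.5 with 10 mM β-mercaptoethanol, 37 °C, 30 min; stopped on ice. […] Enzyme-free blanks subtracted; triplicates; activity expressed relative to no-inhibitor control.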

[2] = target: T1, Betaine--homocysteine S-methyltransferase 1 (Homo sapiens); test: Inhibition of human recombinant BHMT expressed in Escherichia coli at 1 uM using 0.25 mM betaine and 0.1 mM DL-homocysteine as substrate; in short: as §1
[3] = target: T2, Betaine--homocysteine S-methyltransferase 1 (Homo sapiens, UniProt Q93088); test: Inhibition of human recombinant BHMT expressed in Escherichia coli using 2 mM betaine and 1 mM DL-homocysteine as substrate
T2 sequence (Q93088 whole entry): T1 sequence (whole entry)
In short: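 Same radiometric Dowex assay as for percent inhibition (0.2 μM enzyme, pH 7.5 K-phosphate, 37 °C, 30 min), but with 1 mM DL-homocysteine and 2 mM 14C-betaine. Ten inhibitor concentrations in duplicate per curve, IC50 by nonlinear regression. Three independent experiments, mean ± SEM.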

[4] = target: T2, Betaine--homocysteine S-methyltransferase 1; test: Binding affinity to human recombinant BHMT expressed in Escherichia coli by isothermal titration calorimetry
In short: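 ITC at 25 °C in 50 mM HEPES/NaOH, ACES/NaOH or Tris/HCl, pH 7.5, with 5 mM β-mercaptoethanol, no substrates present. 9 μL aliquots of 50 μM ligand injected into 5.1 μM protein (monomer, quantified by amino acid analysis after dialysis) until saturation. Heats corrected for dilution using buffer-only injections and fitted to the integrated heats.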

SMILES	inhibition [1]	inhibition [2]	IC50 [3]	Kd [4]
NC(CCSSCCCC(=O)O)C(=O)O (racemic)	19.1%	–	–	–
NC(CC[Se]CCCCC(=O)O)C(=O)O (racemic)	100%	94.3%	649 nM	–
CC(C)(CCSCCC(N)C(=O)O)CC(=O)O (racemic)	100%	98.1%	84 nM	–
C[C@@H](NCCSCCC(N)C(=O)O)C(=O)O (mixture of isomers)	15.5%	–	–	–
NC(CCSCSCCC(=O)O)C(=O)O (racemic)	97.6%	26.3%	3260 nM	–
C[N+](C)(CSCCC(N)C(=O)O)CC(=O)[O-] (racemic)	0%	0%	–	–
C[N+](C)(CCCSCCC(N)C(=O)O)CC(=O)[O-] (racemic)	3.3%	0%	–	–
C[C@H](NCCSCCC(N)C(=O)O)C(=O)O (mixture of isomers)	19.8%	–	–	–
C[N+](C)(CCSCCC(N)C(=O)O)CC(=O)[O-] (racemic)	23.8%	5.1%	–	–
NC(CCCCCCCC(=O)O)C(=O)O (racemic)	2.11%	–	–	–
NC(CCOCCCCC(=O)O)C(=O)O (racemic)	9.8%	–	–	–

More lines, now with the values ahead:

inhibition [1]	inhibition [2]	IC50 [3]	Kd [4]	SMILES
79%	22.4%	–	–	CN(CCCSCCC(N)C(=O)O)CC(=O)O (racemic)
37.1%	–	–	–	NC(CCSCCNCC(=O)O)C(=O)O (racemic)
0%	–	–	–	NC(CCSCCNCCC(=O)O)C(=O)O (racemic)
100%	97.8%	139 nM	–	C[C@@H](CCSCC[C@@H](N)C(=O)O)CC(=O)O (racemic)
–	–	701 nM	–	CC(C)(CCSCC[C@@H](N)C(=O)O)CC(=O)O
5.4%	–	–	–	NC(CCCSCCCC(=O)O)C(=O)O (racemic)
–	–	64 nM	51 nM	CC(C)(CCSCC[C@H](N)C(=O)O)CC(=O)O
98.5%	58.9%	2500 nM	–	CN(CCSCCC(N)C(=O)O)CC(=O)O (racemic)
